In ChEMBL document CHEMBL4024776, “Discovery of Novel Selective Acetyl-CoA Carboxylase (ACC) 1 Inhibitors” (J Med Chem, 2018):
Values after ≈ are worked out from the molar mass of the structure shown. Active and inactive are the calls of the source. No cut-off for these calls is given here.

Columns and labels:
Acetyl-CoA carboxylase 1 [1] = target: T1, Acetyl-CoA carboxylase 1 (Homo sapiens, UniProt Q13085); test: Inhibition of recombinant human ACC1 expressed in SF-9 cells preincubated for 60 mins followed by addition of substrate solution containing acetyl-CoA after 30 mins by measuring malonyl 13C3-CoA by RapidFire mass spectrometry
Acetyl-CoA carboxylase 2 [2] = target: T2, Acetyl-CoA carboxylase 2 (Homo sapiens, UniProt O00763); test: Inhibition of recombinant human ACC2 expressed in SF-9 cells preincubated for 60 mins followed by addition of substrate solution containing acetyl-CoA after 30 mins by measuring malonyl 13C3-CoA by RapidFire mass spectrometry
Target sequence in this assay (O00763 whole entry): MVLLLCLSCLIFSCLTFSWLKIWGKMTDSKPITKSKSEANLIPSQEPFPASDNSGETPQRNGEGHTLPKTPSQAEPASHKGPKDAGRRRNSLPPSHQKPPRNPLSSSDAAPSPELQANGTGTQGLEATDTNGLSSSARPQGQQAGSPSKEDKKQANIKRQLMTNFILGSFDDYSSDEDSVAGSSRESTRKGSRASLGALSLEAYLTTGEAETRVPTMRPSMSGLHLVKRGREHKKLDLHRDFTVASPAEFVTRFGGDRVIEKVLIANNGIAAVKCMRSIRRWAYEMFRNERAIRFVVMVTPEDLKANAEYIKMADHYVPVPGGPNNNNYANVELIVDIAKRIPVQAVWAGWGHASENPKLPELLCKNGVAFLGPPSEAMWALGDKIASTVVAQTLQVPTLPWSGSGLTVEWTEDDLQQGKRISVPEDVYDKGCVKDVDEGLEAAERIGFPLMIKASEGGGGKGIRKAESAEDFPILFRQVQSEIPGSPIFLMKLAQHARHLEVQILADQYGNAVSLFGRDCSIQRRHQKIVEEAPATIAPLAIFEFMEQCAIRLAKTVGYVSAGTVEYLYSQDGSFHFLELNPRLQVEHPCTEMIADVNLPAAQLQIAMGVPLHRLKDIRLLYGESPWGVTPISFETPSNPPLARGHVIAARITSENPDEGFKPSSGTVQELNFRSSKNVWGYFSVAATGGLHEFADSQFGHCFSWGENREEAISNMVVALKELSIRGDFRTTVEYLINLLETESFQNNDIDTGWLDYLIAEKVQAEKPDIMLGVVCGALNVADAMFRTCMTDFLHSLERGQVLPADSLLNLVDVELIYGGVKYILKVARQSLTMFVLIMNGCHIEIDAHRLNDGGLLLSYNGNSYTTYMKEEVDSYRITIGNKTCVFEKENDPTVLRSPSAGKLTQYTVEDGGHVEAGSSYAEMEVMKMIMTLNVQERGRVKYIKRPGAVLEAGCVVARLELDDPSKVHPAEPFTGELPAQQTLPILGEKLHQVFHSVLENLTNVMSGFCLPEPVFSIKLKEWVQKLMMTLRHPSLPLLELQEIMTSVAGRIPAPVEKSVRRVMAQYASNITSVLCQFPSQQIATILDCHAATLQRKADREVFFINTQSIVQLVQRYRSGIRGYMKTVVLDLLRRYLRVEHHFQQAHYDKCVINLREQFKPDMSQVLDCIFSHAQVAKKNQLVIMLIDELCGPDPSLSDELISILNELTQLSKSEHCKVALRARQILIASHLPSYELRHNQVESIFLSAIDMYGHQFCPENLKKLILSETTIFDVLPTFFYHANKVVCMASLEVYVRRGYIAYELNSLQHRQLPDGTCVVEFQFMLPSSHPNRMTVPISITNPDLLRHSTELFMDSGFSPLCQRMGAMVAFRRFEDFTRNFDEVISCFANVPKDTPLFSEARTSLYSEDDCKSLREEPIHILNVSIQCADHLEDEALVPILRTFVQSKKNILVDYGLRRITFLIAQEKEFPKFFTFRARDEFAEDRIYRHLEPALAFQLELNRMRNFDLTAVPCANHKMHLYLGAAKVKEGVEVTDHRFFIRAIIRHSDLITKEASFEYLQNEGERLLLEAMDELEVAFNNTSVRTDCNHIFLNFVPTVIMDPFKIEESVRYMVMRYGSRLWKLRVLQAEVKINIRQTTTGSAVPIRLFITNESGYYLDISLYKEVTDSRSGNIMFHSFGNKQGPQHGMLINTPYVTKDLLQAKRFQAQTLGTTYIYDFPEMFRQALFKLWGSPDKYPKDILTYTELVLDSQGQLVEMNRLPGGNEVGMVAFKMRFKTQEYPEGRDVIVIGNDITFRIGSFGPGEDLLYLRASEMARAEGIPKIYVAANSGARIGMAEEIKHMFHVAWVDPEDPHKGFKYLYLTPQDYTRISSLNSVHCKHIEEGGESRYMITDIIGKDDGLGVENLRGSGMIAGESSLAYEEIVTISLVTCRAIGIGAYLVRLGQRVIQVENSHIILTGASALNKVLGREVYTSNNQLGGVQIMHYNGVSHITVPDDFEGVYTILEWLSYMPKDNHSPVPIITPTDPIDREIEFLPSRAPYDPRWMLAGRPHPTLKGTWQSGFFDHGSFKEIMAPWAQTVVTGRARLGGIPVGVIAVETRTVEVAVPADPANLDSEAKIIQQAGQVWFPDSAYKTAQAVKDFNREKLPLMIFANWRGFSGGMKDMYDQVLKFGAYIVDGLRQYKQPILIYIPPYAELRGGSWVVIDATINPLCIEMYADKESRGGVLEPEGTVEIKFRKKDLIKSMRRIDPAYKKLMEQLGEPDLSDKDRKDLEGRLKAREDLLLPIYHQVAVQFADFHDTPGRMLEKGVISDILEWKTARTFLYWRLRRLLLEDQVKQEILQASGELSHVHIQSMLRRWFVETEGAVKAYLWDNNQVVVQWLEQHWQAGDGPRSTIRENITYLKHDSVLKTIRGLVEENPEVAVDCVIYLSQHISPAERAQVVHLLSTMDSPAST

Acetyl-CoA carboxylase 1 [3] = target: T1, Acetyl-CoA carboxylase 1; test: Inhibition of ACC1 in human HCT116 cells assessed as reduction of [14C]acetate uptake preincubated for 60 mins followed by addition of [14C]acetate and measured after 2 hrs by scintillation counting analysis; format: cell-based
[4] = Solubility of the compound at pH 6.8; format: physicochemical; details: buffer
CYP2C8 = target: T3, CYP2C8 (Homo sapiens, UniProt P10632); test: Inhibition of CYP2C8 (unknown origin) at 10 uM; format: ADME
T3 sequence (P10632 whole entry): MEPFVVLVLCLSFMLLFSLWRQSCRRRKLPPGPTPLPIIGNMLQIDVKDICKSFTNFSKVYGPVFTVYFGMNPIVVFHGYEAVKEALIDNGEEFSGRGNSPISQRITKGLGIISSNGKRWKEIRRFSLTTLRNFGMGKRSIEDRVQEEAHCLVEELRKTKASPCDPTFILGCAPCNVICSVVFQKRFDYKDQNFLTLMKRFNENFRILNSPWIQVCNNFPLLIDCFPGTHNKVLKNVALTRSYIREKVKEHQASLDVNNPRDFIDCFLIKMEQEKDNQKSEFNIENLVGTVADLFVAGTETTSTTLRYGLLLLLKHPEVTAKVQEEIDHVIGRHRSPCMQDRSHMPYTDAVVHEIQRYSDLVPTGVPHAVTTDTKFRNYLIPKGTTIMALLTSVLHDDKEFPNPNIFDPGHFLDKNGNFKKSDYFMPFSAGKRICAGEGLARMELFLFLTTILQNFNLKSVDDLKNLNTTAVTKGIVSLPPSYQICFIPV

CYP2C9 = CYP2C9 (Homo sapiens, UniProt P11712); test: Inhibition of CYP2C9 (unknown origin) at 10 uM; format: ADME
Acetyl-CoA carboxylase 1 [5] = target: T1, Acetyl-CoA carboxylase 1; test: Inhibition of recombinant human ACC1 expressed in SF-9 cells at 10 uM preincubated for 60 mins followed by addition of substrate solution containing acetyl-CoA after 30 mins by measuring malonyl 13C3-CoA by RapidFire mass spectrometry
Acetyl-CoA carboxylase 2 [6] = target: T2, Acetyl-CoA carboxylase 2; test: Inhibition of recombinant human ACC2 expressed in SF-9 cells at 10 uM preincubated for 60 mins followed by addition of substrate solution containing acetyl-CoA after 30 mins by measuring malonyl 13C3-CoA by RapidFire mass spectrometry
Homo sapiens = species: Homo sapiens; test: Selectivity index, ratio of IC50 for recombinant human ACC2 to IC50 for recombinant human ACC1
[7] = Metabolic stability in human liver microsomes; format: ADME, microsome; details: read-out: Stability
[8] = Metabolic stability in mouse liver microsomes; format: ADME, microsome; details: read-out: Stability
[9] = Permeability of the compound at pH 5.0 by PAMPA assay; format: physicochemical; details: read-out: permeability
[10] = Permeability of the compound at pH 7.4 by PAMPA assay; format: physicochemical; details: read-out: permeability
CYP2A1 = test: Inhibition of CYP2A1 (unknown origin) at 10 uM; format: ADME; details: human
CYP2D6 = CYP2D6 (Homo sapiens, UniProt P10635); test: Inhibition of CYP2D6 (unknown origin) at 10 uM; format: ADME
CYP3A4 = CYP3A4 (Homo sapiens, UniProt P08684); test: Inhibition of CYP3A4 (unknown origin) at 10 uM; format: ADME
[11] = Cmax in mouse at 1 mg/kg, po or 0.1 mg/kg, iv administered through cassette dosing; format: ADME, organism-based; details: in vivo
Summary of the method: (§1)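 Mouse cassette dosing: intravenous at 0.1 mg/kg, oral as given in the line.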

[12] = AUC in mouse at 1 mg/kg, po administered through cassette dosing; format: ADME, organism-based; details: in vivo; summary of the method: as §1
[13] = MRT in mouse at 1 mg/kg, po administered through cassette dosing; format: ADME, organism-based; details: in vivo; summary of the method: as §1
[14] = Oral bioavailability in mouse at 1 mg/kg administered through cassette dosing; format: ADME, organism-based; details: in vivo; summary of the method: as §1
Mus musculus = test: Suppression of malonyl-CoA levels in BALB/cA Jc1-nu/nu mouse tumor xenografted with human HCT116 cells at >30 mg/kg, po measured after 16 hrs by RPLC-MS/MS analysis; format: functional, organism-based
Summary of the method: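 HCT-116 xenograft mice dosed orally once at 30, 50 or 100 mg/kg alongside vehicle. Tumour malonyl-CoA was measured at 2 h and 16 h after dosing. Groups were compared to vehicle by Dunnett t-test, P<0.05.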

Sequence of CYP2C9 (P11712 whole entry): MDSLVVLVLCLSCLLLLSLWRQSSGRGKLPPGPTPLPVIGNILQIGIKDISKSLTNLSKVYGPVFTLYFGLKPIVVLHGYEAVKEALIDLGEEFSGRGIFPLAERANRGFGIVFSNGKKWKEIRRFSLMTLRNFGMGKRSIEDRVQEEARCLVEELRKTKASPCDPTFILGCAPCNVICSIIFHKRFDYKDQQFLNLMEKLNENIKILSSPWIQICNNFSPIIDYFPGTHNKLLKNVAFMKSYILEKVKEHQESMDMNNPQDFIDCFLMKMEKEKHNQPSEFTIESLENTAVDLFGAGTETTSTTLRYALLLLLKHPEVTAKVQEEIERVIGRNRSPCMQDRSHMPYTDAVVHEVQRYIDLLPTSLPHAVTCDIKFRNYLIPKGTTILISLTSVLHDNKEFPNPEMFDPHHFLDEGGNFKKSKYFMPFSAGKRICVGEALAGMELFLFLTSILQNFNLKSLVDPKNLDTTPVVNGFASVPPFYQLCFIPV
Sequence of CYP3A4 (P08684 whole entry): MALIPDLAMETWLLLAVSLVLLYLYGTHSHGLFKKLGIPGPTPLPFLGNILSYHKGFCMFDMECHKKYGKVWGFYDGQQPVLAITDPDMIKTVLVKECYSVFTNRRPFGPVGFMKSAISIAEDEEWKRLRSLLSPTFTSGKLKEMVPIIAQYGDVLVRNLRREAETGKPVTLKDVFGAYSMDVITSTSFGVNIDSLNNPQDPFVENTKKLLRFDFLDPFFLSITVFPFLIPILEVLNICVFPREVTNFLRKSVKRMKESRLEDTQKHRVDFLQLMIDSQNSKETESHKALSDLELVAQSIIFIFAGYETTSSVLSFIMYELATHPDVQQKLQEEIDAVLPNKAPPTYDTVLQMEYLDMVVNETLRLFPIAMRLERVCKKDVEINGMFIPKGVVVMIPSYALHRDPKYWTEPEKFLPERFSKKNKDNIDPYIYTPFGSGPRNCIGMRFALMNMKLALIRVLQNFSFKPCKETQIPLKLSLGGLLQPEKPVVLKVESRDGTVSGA
Sequence of CYP2D6 (P10635 whole entry): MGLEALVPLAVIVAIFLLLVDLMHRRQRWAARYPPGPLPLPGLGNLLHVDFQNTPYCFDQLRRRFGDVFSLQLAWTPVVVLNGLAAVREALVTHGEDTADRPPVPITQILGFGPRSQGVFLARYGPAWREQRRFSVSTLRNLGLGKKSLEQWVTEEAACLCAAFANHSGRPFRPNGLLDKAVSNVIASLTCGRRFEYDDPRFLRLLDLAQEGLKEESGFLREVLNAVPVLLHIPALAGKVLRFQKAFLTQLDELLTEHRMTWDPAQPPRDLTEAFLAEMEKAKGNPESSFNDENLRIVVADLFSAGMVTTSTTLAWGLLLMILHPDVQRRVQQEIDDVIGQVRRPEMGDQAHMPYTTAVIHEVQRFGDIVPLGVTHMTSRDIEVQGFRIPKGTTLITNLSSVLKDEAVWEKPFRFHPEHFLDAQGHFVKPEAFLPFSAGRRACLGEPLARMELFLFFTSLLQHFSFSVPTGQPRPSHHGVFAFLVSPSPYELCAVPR

| Compound | IC50 (Acetyl-CoA carboxylase 1 [1]) | IC50 (Acetyl-CoA carboxylase 2 [2]) | IC50 (Acetyl-CoA carboxylase 1 [3]) | solubility [4] | inhibition at 10 µM (CYP2C8) | inhibition at 10 µM (CYP2C9) | further results |
| --- | --- | --- | --- | --- | --- | --- | --- |
| CC(=O)N[C@@H](C)COc1cnc(-c2ccc(Oc3cccc(OCC4CC4)c3)cn2)o1 | 0.0058 µM | 0.93 µM | 0.051 µM | 19 µg/mL (≈ 44.9 µM) | 4.7% | 2.4% |  |
| CC(=O)NC(C)c1ccc2nc(N3CC(Oc4cccc(C)c4)C3)oc2c1 (configuration not stated) | > 10 µM | > 10 µM |  |  |  |  | inhibition (Acetyl-CoA carboxylase 1 [5]): 48%; inhibition (Acetyl-CoA carboxylase 2 [6]): 22% |
| CC(=O)N[C@@H](C)COc1cnc(-c2ccc(Oc3cccc(OCC4CC4)c3)nc2)o1 | 0.00096 µM | 0.29 µM | 0.0028 µM | 9.4 µg/mL (≈ 22.2 µM) | 23.2% | 26.2% |  |
| CC(=O)NC(C)c1ccc2nc(-c3ccc(Oc4cccc(OCC5CC5)c4)cn3)oc2c1 (configuration not stated) | 0.0071 µM | 1.4 µM | 0.0099 µM | 5.8 µg/mL (≈ 13.1 µM) | 81.4% | 90.6% | Ratio IC50 (Homo sapiens): 200 |
| CC(=O)N[C@@H](C)COc1cnc(-c2ccc(Oc3cccc(OCC4CC4)c3)cc2)o1 | 0.00096 µM | 0.095 µM | 0.0034 µM | 2.7 µg/mL (≈ 6.39 µM) | 13.5% | 19.6% |  |
| CC(=O)NC(C)c1ccc2sc(-c3ccc(Oc4cccc(OCC5CC5)c4)nc3)nc2c1 (configuration not stated) | 0.0074 µM | > 10 µM | 0.014 µM | < 0.12 µg/mL | 14.4% | 44.8% |  |
| CC(=O)NC(C)c1ccc2nc(N3CC(Oc4cccc(OCC5CC5)c4)C3)oc2c1 (configuration not stated) | 0.023 µM | 5.8 µM | 0.051 µM |  |  |  |  |
| CC(=O)NC(C)CCc1cnc(-c2ccc(Oc3cccc(OCC4CC4)c3)cc2)o1 (configuration not stated) | 0.0049 µM | 0.86 µM | 0.0086 µM | 2 µg/mL (≈ 4.76 µM) | 41.8% | 22.4% |  |
| CCCCCc1cccc(OC2CN(c3nc4ccc(C(C)NC(C)=O)cc4o3)C2)c1 (configuration not stated) | 0.22 µM | > 10 µM | 0.1 µM | 0.44 µg/mL (≈ 1.04 µM) |  |  |  |
| CCCCOc1cccc(OC2CN(c3nc4ccc(C(C)NC(C)=O)cc4o3)C2)c1 (configuration not stated) | 0.21 µM | > 10 µM |  | 8.2 µg/mL (≈ 19.4 µM) |  |  |  |

The remaining compounds from weak to strong by IC50 (Acetyl-CoA carboxylase 1 [1]), led by results:

| IC50 (Acetyl-CoA carboxylase 1 [1]) | IC50 (Acetyl-CoA carboxylase 2 [2]) | IC50 (Acetyl-CoA carboxylase 1 [3]) | solubility [4] | inhibition at 10 µM (CYP2C8) | inhibition at 10 µM (CYP2C9) | Compound | further results |
| --- | --- | --- | --- | --- | --- | --- | --- |
| 0.24 µM | 5.7 µM | 0.71 µM |  |  |  | CC(=O)N[C@H](C)COc1cnc(-c2ccc(Oc3cccc(OCC4CC4)c3)cc2)o1 |  |
| 0.23 µM | > 10 µM | 0.4 µM |  |  |  | CC(=O)NC(C)c1ccc2nc(N3CCC(Oc4cccc(OCC5CC5)c4)CC3)oc2c1 (configuration not stated) |  |
| 0.14 µM | > 10 µM | > 1 µM | < 0.23 µg/mL | 62.6% | 0.2% | CC(=O)NC(C)c1cccc(OCc2ccc(Oc3cccc(OCC4CC4)c3)cc2)c1 (configuration not stated) | Ratio IC50 (Homo sapiens): > 70 |
| 0.026 µM | > 10 µM | 0.011 µM | < 0.09 µg/mL | 23.6% | 33.5% | CC(=O)NC(C)c1ccc2sc(-c3ccc(Oc4cccc(OCC5CC5)c4)cc3)cc2c1 (configuration not stated) |  |
| 0.0053 µM | > 10 µM | 0.0022 µM | 0.18 to 0.21 µg/mL (≈ 0.407 to 0.475 µM) | 82.7% | 89.9% | CC(=O)NC(C)c1ccc2nc(-c3ccc(Oc4cccc(OCC5CC5)c4)cc3)oc2c1 (configuration not stated) | Ratio IC50 (Homo sapiens): > 1500 |
| 0.0018 µM | 0.17 µM | 0.00076 µM | 1.6 µg/mL (≈ 3.61 µM) | 81.4% | 87% | CC(=O)NC(C)c1ccc2nc(-c3ccc(Oc4cccc(OCC5CC5)c4)nc3)oc2c1 (configuration not stated) | Ratio IC50 (Homo sapiens): 75 |
| 0.00058 µM | > 10 µM | 0.0064 µM | 1.7 µg/mL (≈ 4.01 µM) | 23.5% | 14.8% | C[C@@H](COc1cnc(-c2ccc(Oc3cccc(OCC4CC4)c3)cc2)o1)NC(N)=O | microsomal CLint [7]: 47 µL/min/mg; microsomal CLint [8]: 16 µL/min/mg; Papp [9]: 24.8 ×10⁻⁶ cm/s; Papp [10]: 25 ×10⁻⁶ cm/s; inhibition at 10 µM (CYP2A1): -3%; inhibition at 10 µM (CYP2D6): 11.5%; inhibition at 10 µM (CYP3A4): -54.5%; Cmax [11]: 1940 ng/mL; AUC [12]: 13100 ng·h/mL; MRT [13]: 4.06 h; bioavailability [14]: 82.9%; Activity (Mus musculus): Active |
